# How the values were obtained:
# [1] = target: T1, Retinoic acid receptor RXR-alpha (Homo sapiens) (UniProt P19793); assay: Agonist activity at Gal4-fused RXRalpha (unknown origin) transfected in HEK293 cells assessed as induction of transcriptional activity at 4 uM after 24 hrs by luciferase/beta-galactosidase reporter gene assay relative to CD3254; type: cell-based
# T1 sequence (whole entry): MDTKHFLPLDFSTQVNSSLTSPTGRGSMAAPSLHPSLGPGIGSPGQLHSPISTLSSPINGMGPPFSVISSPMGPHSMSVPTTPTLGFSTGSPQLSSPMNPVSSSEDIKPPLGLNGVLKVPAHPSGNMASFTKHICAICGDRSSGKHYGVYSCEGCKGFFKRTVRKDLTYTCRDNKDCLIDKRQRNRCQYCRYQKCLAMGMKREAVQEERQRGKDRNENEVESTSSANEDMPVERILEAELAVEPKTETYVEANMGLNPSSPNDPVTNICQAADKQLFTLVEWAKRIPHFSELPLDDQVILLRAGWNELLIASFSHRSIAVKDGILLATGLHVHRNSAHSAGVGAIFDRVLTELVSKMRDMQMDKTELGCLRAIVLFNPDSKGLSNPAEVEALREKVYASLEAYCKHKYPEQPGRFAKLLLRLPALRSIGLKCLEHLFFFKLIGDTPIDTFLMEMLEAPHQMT
# In short: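 Gal4-RARα or Gal4-RXRα (10 ng) plus 2 ng β-galactosidase vector, calcium phosphate transfection into HEK-293 cells carrying a 5×UAS luciferase reporter. After 16 h, cells were washed and given 5% charcoal-treated FBS medium, then rested 2 h. Stimulation was with 4 µM compound or 0.1% DMSO; controls were 1 µM atRA (RARα) or 1 µM CD3254 (RXRα). Harvest was at 6 h (RARα) or 24 h (RXRα). Luciferase/β-gal ratio was expressed as fold over unstimulated cells. Data: 2 experiments, triplicate.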
# [2] = target: T1, Retinoic acid receptor RXR-alpha (Homo sapiens); assay: Agonist activity at recombinant GST-tagged RXRalpha LBD (unknown origin) assessed as induction of biotinylated SRC-1-676-700 coactivator recruitment after 4 hrs by TR-FRET assay
# In short: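 5 nM GST-RXRα LBD was incubated with 150 nM biotin-SRC-1 676-700 peptide at room temperature in binding buffer (25 mM Hepes pH 7.4, 100 mM NaCl, 0.025% BSA, 5% glycerol, 0.005% Tween-20, 2.5 mM DTT; ≤1% DMSO). Detection used 2 nM Eu-anti-GST plus 37.5 nM streptavidin-allophycocyanin. The 665/615 nm ratio was read at 4 h and expressed as Delta F% versus no-receptor control.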
# [3] = target: T1, Retinoic acid receptor RXR-alpha (Homo sapiens); assay: Agonist activity at recombinant GST-tagged RXRalpha LBD (unknown origin) assessed as induction of fluorescein labeled D22 coactivator recruitment after 4 hrs by TR-FRET assay
# In short: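 5 nM GST-RXRα LBD was incubated with 150 nM fluorescein-D22 peptide at room temperature in Hepes pH 7.4 binding buffer (≤1% DMSO), with 2 nM Tb-anti-GST antibody. The 520/495 nm TR-FRET ratio was read after 4 h and reported as Delta F% relative to samples lacking receptor.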
Structure (SMILES),max activation [1] [%],Activity [2],Activity [3]
COCCOCOc1ccc(-c2ncc(-c3ccc(C(=O)O)cc3)s2)cc1C12CC3CC(CC(C3)C1)C2,21,,
COCCOCOc1cc(C)c(-c2ccc(/C=C/C(=O)O)cc2Cl)cc1C12CC3CC(CC(C3)C1)C2,,Dose-dependent effect,Dose-dependent effect
COCCOCOc1cc(C)c(-c2ccc(CC(=O)O)cc2Cl)cc1C12CC3CC(CC(C3)C1)C2,,Dose-dependent effect,Dose-dependent effect
Cc1cc(O)c(C23CC4CC(CC(C4)C2)C3)cc1-c1ccc(/C=C/C(=O)O)cc1Cl,,Dose-dependent effect,Dose-dependent effect
COCCOCOc1cc(C)c(-c2ccc3cc(C(=O)O)ccc3c2Cl)cc1C12CC3CC(CC(C3)C1)C2,,Dose-dependent effect,Dose-dependent effect

# — ChEMBL document CHEMBL3112476, “Inhibition of IκB kinase-β and IκB kinase-α by heterocyclic adamantyl arotinoids” (Bioorg Med Chem, 2014)
